According to ChEMBL document CHEMBL4196006, “Aryl thiosemicarbazones for the treatment of trypanosomatidic infections” (Eur J Med Chem, 2018):
The source made the active and inactive calls. The calls are words filed in the database; no cut-off is given here.

Legend:
CYP2C9 = CYP2C9 (Homo sapiens, UniProt P11712); assay: Inhibition of human microsomal CYP2C9 expressed in baculovirus infected BTI-TN-5B1-4 cells at 10 uM incubated for 30 mins by luciferase assay relative to control; type: ADME
Summary of the method: (§1)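 CYP1A2, 2C9, 2C19, 2D6 and 3A4 in microsomes from baculovirus-infected insect cells, each with a P450-Glo luminogenic substrate. Inhibition read as loss of light; single-point at 10 μM, triplicate.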

Trypanosoma brucei [1] = assay: Potentiation of methotrexate-induced antitrypanosomal activity against Trypanosoma brucei Lister 427 bloodstream form at 10 uM after 72 hrs by resazurin dye-based assay relative to control; type: functional
[2] = Cytotoxicity against human U2OS cells assessed as viable cells at 50 uM after 72 hrs by MTT assay relative to control; type: cell-based; details: read-out: Activity
Trypanosoma brucei [3] = assay: Antitrypanosomal activity against Trypanosoma brucei Lister 427 bloodstream form at 10 uM after 72 hrs by resazurin dye-based assay relative to control; type: functional
[4] = Cytotoxicity against human 786-O cells assessed as inhibition of mitochondrial viability at 10 uM after 6 hrs by CMXRos staining based assay relative to control; type: cell-based, 786-0; details: read-out: INH
Summary of the method: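 Mitochondrial toxicity monitored by MitoTracker Red CMXRos uptake and high-content imaging; compound at 10 μM, triplicate.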

[5] = Cytotoxicity against human A549 cells assessed as growth inhibition at 10 uM after 48 hrs by CellTiter-Glo assay relative to control; values are per cent of control; details: A549 cells
Aurora kinase B = Aurora kinase B (Homo sapiens, UniProt Q96GD4); assay: Inhibition of recombinant full-length human aurora B kinase expressed in baculovirus system at 10 uM using MBP as substrate incubated for 45 mins by ADP-glo kinase assay; details: probe MBP
Summary of the method: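 Aurora B activity measured as ADP formation via coupled luciferase ADP-Glo luminescence; single-point at 10 μM, triplicate.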

Leishmania infantum = assay: Antileishmanial activity against Leishmania infantum amastigote form assessed as parasite growth inhibition at 50 uM after 72 hrs by steady-Glo reagent based assay relative to control; type: functional; details: read-out: GI
Summary of the method: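 Intramacrophage L. infantum amastigotes in THP-1-derived macrophages, tested at 50 μM or in dose-response. Plates held 72 h at 37 °C, 5% CO2. Medium was replaced by PBS, macrophages lysed, and parasites read by Steady-Glo luminescence. High-content imaging gave host cell number, infection ratio (infected/total cells) and parasites per infected cell. Values are means of at least two independent experiments.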

Trypanosoma brucei [6] = assay: Antitrypanosomal activity against Trypanosoma brucei Lister 427 bloodstream form assessed as parasite growth inhibition at 50 uM after 72 hrs by SYBR Green assay relative to control; type: functional; details: for inhibition of growth at 50 µM: Lister 427, 72 h, read-out: GI
Trypanosoma brucei [7] = assay: Antitrypanosomal activity against Trypanosoma brucei Lister 427 bloodstream form after 72 hrs by SYBR Green assay; type: functional, organism-based; details: Lister 427, 72 h
[8] = biological target: T1, Pteridine reductase 1 (Leishmania major) (UniProt Q01782); assay: Inhibition of Leishmania major PTR1 at 50 uM using H2B as substrate in presence of NADPH by photometric analysis relative to control
T1 sequence (whole entry): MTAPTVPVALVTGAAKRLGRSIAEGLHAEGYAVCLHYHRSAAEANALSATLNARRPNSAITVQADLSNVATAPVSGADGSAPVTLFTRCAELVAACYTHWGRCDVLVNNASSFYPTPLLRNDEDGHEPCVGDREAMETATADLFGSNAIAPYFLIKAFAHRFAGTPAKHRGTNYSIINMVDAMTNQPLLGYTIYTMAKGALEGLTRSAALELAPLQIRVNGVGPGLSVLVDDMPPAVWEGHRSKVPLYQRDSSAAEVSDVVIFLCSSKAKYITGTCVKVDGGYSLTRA

[9] = Cytotoxicity against human WI38 cells assessed as growth inhibition at 10 uM after 48 hrs by CellTiter-Glo assay relative to control; values are per cent of control; details: WI38 cells
Trypanosoma brucei [10] = assay: Potentiation of methotrexate-induced antitrypanosomal activity against Trypanosoma brucei Lister 427 bloodstream form at 10 uM after 72 hrs by resazurin dye-based assay; type: functional
[11] = Cytotoxicity against human THP1 cells assessed as viable cells at 100 uM after 72 hrs by MTT assay relative to control; type: cell-based, THP-1; details: read-out: Activity
Summary of the method: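 THP-1-derived macrophages exposed to compounds for 72 h, tested at 100 μM or in dose-response; viability read by MTT colorimetric assay.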

[12] = biological target: T2, Pteridine reductase, putative (Trypanosoma brucei) (UniProt Q581W1); assay: Inhibition of Trypanosoma brucei PTR1 at 50 uM using H2B as substrate in presence of NADPH by photometric analysis relative to control
T2 sequence (whole entry): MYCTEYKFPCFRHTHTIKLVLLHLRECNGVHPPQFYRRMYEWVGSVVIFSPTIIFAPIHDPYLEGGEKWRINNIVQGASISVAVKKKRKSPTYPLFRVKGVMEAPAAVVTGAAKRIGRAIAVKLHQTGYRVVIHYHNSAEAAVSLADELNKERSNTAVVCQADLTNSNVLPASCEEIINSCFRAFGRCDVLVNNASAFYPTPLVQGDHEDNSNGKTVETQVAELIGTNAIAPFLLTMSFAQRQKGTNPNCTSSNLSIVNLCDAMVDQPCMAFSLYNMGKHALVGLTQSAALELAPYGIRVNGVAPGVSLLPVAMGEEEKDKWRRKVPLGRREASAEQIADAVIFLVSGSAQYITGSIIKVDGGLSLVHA

CYP1A2 = biological target: T3, CYP1A2 (Homo sapiens, UniProt P05177); assay: Inhibition of human microsomal CYP1A2 expressed in baculovirus infected BTI-TN-5B1-4 cells at 10 uM incubated for 30 mins by luciferase assay relative to control; type: ADME; summary of the method: as §1
T3 sequence (P05177 whole entry): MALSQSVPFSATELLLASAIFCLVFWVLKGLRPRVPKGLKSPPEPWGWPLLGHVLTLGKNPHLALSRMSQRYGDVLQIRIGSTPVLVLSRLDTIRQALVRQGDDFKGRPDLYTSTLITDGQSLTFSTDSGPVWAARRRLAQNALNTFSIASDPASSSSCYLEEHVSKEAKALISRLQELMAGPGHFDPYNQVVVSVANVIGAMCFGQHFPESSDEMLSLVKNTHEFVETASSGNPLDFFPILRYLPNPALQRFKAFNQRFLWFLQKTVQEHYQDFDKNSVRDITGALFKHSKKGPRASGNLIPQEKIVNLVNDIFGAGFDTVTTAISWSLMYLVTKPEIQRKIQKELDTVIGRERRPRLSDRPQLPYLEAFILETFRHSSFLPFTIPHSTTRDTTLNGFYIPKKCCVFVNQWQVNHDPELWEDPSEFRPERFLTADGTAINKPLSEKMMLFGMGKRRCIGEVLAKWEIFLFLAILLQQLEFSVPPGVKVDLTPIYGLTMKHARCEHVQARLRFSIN

CYP3A4 = CYP3A4 (Homo sapiens, UniProt P08684); assay: Inhibition of human microsomal CYP3A4 expressed in baculovirus infected BTI-TN-5B1-4 cells at 10 uM incubated for 30 mins by luciferase assay relative to control; type: ADME; summary of the method: as §1
Trypanosoma cruzi [13] = assay: Antitrypanosomal activity against Trypanosoma cruzi amastigote form infected in human U2OS cells assessed as parasite growth inhibition at 50 uM after 72 hrs relative to control; type: functional; details: read-out: GI
Summary of the method: (§2)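 U2OS monolayers grown for 24 h, then infected with tissue-derived trypomastigotes of T. cruzi Y strain. Compounds were added 24 h after infection at 50 μM (single-point) or in dose-response, with 72 h exposure. Plates were fixed, stained and analysed by high-content imaging; activity was normalized to infected and non-infected controls. Means of at least two experiments; benznidazole as reference.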

CYP2D6 = CYP2D6 (Homo sapiens, UniProt P10635); assay: Inhibition of human microsomal CYP2D6 expressed in baculovirus infected BTI-TN-5B1-4 cells at 10 uM incubated for 30 mins by luciferase assay relative to control; type: ADME; summary of the method: as §1
CYP2C19 = CYP2C19 (Homo sapiens, UniProt P33261); assay: Inhibition of human microsomal CYP2C19 expressed in baculovirus infected BTI-TN-5B1-4 cells at 10 uM incubated for 30 mins by luciferase assay relative to control; type: ADME; summary of the method: as §1
hERG (KCNH2) = hERG (KCNH2) (Homo sapiens, UniProt Q12809); assay: Inhibition of human ERG at 10 uM incubated for 2 hrs by fluorescence polarisation assay relative to control
[14] = Selectivity index, ratio of CC50 for human U2OS cells to EC50 for Trypanosoma cruzi amastigote form; type: toxicity; details: read-out: Ratio CC50/EC50
Summary of the method: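 Selectivity index = CC50 in the human host or cytotoxicity cell line divided by parasite EC50.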

Trypanosoma cruzi [15] = assay: Antitrypanosomal activity against Trypanosoma cruzi amastigote form infected in human U2OS cells assessed as parasite growth inhibition after 72 hrs; type: functional, organism-based; summary of the method: as §2
[16] = Cytotoxicity against human U2OS cells assessed as decrease in viable cells after 72 hrs by cell number count in anti-T. cruzi high content imaging assay; details: U2OS cells

CYP2C19, sequence (P33261 whole entry): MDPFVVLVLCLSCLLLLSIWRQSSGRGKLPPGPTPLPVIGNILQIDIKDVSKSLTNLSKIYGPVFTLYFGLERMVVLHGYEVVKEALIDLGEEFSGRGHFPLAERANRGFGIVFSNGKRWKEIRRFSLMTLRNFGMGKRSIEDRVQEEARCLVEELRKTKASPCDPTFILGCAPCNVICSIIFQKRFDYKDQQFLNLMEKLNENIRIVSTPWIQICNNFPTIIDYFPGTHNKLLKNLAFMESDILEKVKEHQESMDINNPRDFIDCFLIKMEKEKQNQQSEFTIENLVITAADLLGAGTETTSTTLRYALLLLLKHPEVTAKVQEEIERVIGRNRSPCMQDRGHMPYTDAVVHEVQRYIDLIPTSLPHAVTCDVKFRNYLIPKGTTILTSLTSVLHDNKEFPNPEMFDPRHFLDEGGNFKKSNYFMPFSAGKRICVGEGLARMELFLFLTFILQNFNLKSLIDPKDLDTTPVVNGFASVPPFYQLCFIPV
hERG (KCNH2), sequence (Q12809 whole entry): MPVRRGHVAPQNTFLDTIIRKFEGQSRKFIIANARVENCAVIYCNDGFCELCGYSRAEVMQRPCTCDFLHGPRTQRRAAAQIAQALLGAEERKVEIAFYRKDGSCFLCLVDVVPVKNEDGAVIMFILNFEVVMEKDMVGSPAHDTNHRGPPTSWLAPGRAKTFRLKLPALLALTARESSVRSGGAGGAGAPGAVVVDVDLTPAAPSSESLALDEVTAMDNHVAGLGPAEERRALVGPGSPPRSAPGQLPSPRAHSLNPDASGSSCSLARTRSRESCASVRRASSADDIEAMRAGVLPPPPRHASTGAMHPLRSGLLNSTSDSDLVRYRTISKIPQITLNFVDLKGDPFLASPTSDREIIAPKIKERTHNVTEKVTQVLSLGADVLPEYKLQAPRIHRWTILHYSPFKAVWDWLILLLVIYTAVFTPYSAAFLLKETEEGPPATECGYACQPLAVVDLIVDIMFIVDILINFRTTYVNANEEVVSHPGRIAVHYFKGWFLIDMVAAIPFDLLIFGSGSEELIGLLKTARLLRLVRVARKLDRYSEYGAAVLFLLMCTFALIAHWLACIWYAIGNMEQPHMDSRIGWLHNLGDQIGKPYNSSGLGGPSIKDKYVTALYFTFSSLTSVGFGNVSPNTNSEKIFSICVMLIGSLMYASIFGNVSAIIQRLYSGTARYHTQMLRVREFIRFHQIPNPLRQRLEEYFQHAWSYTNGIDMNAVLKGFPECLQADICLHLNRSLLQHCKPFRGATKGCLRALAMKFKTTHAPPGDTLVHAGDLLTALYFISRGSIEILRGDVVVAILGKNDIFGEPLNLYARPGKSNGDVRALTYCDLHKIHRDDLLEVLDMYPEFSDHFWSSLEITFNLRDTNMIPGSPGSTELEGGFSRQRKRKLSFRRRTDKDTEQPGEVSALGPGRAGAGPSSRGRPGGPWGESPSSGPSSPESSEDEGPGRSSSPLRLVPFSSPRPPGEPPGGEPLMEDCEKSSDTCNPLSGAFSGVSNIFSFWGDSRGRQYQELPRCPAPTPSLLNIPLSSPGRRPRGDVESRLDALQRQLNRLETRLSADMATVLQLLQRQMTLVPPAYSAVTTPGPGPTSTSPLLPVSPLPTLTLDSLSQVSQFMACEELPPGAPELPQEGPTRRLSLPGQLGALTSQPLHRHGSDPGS
CYP2C9, sequence (P11712 whole entry): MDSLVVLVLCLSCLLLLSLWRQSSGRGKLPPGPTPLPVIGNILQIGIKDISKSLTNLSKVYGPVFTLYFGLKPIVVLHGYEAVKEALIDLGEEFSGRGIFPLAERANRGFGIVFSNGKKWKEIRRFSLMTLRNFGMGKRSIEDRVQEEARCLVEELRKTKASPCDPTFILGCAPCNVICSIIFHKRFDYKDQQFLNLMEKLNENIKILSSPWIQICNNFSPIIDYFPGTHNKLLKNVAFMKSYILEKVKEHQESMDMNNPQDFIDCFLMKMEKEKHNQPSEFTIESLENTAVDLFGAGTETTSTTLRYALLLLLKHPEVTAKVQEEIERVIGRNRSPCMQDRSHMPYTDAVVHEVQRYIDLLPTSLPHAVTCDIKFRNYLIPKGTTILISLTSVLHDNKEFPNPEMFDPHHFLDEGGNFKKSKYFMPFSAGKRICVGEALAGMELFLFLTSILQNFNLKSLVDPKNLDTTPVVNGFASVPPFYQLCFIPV
CYP3A4, sequence (P08684 whole entry): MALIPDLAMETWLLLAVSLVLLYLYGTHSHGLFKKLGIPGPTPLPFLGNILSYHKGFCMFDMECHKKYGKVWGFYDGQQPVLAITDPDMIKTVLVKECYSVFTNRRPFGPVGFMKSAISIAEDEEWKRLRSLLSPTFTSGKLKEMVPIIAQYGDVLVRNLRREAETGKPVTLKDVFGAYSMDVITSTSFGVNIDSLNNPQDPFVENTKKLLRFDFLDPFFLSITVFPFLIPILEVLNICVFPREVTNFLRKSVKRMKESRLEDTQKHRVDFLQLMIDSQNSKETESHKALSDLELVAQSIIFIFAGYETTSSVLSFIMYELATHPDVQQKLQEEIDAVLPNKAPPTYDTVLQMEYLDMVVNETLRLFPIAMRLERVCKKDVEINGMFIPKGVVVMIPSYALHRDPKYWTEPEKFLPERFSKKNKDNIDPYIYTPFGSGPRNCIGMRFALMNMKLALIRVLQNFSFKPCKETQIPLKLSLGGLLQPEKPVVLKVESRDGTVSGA
Aurora kinase B, sequence (Q96GD4 whole entry): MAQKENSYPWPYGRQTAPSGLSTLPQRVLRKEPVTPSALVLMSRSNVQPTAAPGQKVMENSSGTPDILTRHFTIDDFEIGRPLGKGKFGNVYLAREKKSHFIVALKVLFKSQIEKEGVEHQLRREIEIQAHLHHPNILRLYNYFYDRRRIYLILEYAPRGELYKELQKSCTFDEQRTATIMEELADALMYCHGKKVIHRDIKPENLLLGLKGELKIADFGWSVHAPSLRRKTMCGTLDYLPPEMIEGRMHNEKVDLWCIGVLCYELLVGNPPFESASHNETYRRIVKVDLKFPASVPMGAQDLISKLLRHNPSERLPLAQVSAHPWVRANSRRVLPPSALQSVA
CYP2D6, sequence (P10635 whole entry): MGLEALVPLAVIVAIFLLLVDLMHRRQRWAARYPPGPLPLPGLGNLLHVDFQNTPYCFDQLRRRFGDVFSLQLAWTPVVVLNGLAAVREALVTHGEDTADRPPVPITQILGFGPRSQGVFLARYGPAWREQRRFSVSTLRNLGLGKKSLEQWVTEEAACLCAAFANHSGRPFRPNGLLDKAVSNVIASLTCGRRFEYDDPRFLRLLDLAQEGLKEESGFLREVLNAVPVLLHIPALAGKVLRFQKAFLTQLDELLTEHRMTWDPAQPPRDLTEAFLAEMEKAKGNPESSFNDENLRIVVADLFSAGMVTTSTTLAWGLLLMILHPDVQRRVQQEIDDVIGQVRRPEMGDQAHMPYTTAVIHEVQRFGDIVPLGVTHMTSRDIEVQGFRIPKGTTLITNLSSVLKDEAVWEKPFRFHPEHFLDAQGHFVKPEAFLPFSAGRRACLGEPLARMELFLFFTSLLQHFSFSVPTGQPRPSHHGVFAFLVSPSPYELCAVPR

Structure (SMILES) | inhibition at 0.5 h, 10 µM (CYP2C9) [%] | Activity (Trypanosoma brucei [1]) [%] | viability at 72 h, 50 µM [2] [%] | Activity (Trypanosoma brucei [3]) [%] | cytotoxicity at 6 h, 10 µM [4] [%] | cell growth (% of control) at 48 h, 10 µM [5] [%] | inhibition at 0.75 h, 10 µM (Aurora kinase B) [%] | inhibition of growth at 50 µM (Leishmania infantum) [%] | inhibition of growth at 50 µM (Trypanosoma brucei [6]) [%] | inhibition [8] [%] | cell growth (% of control) at 48 h, 10 µM [9] [%] | PF (Trypanosoma brucei [10]) | viability at 72 h, 100 µM [11] [%] | inhibition [12] [%] | inhibition at 0.5 h, 10 µM (CYP1A2) [%] | inhibition at 0.5 h, 10 µM (CYP3A4) [%] | inhibition of growth at 50 µM (Trypanosoma cruzi [13]) [%] | inhibition at 0.5 h, 10 µM (CYP2D6) [%] | inhibition at 0.5 h, 10 µM (CYP2C19) [%] | inhibition at 2 h, 10 µM (hERG (KCNH2)) [%] | other results
NC(=S)N/N=C/c1ccc2ncccc2c1 | 3.32 | 91.17 | 72.5 | 3.83 | -6.48 | 145 | 0.46 | 36 | 84.2 | 12.2 | 143 | 3.25 | 63.7 | 11.2 | 25.2 | -13.5 | 53.8 | 2.28 | -34.6 | -13.2 | EC50 (Trypanosoma brucei [7]): 34.4 µM
NC(=S)N/N=C/c1ccco1 | -12.2 | 24 | 112 | 3.33 | -4.4 | 124 | -8.76 | 26.9 | – | 14.8 | 106 | 0.87 | 92.9 | 3.99 | -0.31 | -12.2 | 93.6 | -43.1 | -43.2 | -7.97 | growth inhibition (GI) (Trypanosoma brucei [6]): inactive; selectivity ratio [14]: > 1; EC50 (Trypanosoma cruzi [15]): 1.87 µM; CC50 at 72 h [16]: > 44 µM
NC(=S)N/N=C/c1csc2ccccc12 | 14.6 | 52.33 | 152 | 21 | 12.6 | 101 | -4.29 | 24.4 | 3.57 | 4.9 | 95.3 | 1.16 | 44.9 | 3.09 | 100 | 5.98 | 24.3 | 22.1 | -17.1 | -5.27 | –
